CHRM5 PAM: CHRM5 positive allosteric modulation; AID 624038; CHO-K1 hM5, Fluo-8 calcium, ACh EC20 PAM; 0% = ACh EC20, 100% = ACh EC100; hit rate 0.3% among 360,000; P08912; activation, % at 3 µM;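 active means activation above the run cutoff, the mean activation of all test compounds plus 3 SD, cut at about 18% in these data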
Target sequence (P08912 whole entry, looked up): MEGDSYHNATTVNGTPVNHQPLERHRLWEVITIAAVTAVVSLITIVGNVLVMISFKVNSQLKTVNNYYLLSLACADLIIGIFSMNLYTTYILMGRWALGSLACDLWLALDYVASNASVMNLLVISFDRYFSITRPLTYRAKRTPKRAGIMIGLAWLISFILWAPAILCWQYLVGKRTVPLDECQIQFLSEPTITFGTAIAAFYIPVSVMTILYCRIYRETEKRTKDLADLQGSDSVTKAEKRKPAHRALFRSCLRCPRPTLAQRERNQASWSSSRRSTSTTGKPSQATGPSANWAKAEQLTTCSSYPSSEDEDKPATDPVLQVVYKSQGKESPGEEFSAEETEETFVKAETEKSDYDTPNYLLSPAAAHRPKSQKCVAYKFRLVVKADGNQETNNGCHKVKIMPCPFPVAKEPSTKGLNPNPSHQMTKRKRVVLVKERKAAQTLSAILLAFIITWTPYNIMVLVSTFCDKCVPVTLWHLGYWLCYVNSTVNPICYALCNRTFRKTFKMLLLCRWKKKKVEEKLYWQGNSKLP
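System – CHO-K1 hM5 cells · Compound – 3 µM, single dose · Incubation – compound preincubation 140 s before EC20 acetylcholine addition · Technique – Fluo-8 calcium fluorescence · Measure – Max/basal fluorescence ratio as % of EC20–EC100 ACh window · Benchmarks – low control EC20 acetylcholine (0%), high control EC100 acetylcholine (100%) · Replication – singlicate, one well per test compound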
CHRM5 agonist: CHRM5 agonism in calcium assay; hit rate 0.19% among 360,000; CHO-K1 hM5 cells, Fluo-8 calcium fluorescence; 0% DMSO wells, 100% maximal acetylcholine response; activation, % at 3 µM; AID 624037;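 active means activation above the run's mean over test compounds plus 3 SD, cut at about 23% in these data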;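 further: signal is peak over basal fluorescence ratio across the kinetic read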
CHRM4 PAM: potentiates acetylcholine response at human M4 receptor; P08173; CHO-K1 hM4/Gqi5, Fluo-8 calcium fluorescence, ACh EC20; 0% = ACh EC20, 100% = maximal ACh; activation, % at 3 µM; hit rate 0.4% among 360,000; AID 624126;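 active means activation above its plate's cutoff, the mean activation of sample wells plus 3 SD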
M5 antag: antagonists of human muscarinic M5 receptor (CHRM5); P08912; CHO-hM5 cells, Fluo-8 calcium fluorescence, ACh EC80; inhibition, % at 3 µM; hit rate 0.59% among 360,000;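 active means inhibition above a per-plate cutoff, the mean of that plate's test compounds plus 3 SD, cut at about 27% in these data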;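 further: 0% = acetylcholine EC80 with DMSO and 100% = DMSO without agonist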
CHRM4 antagonist: CHRM4 antagonism in calcium assay | CHO-hM4 cells, ACh EC80, Fluo-8 calcium fluorescence | inhibition, % at 3 µM | hit rate 0.73% among 360,000;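 active means inhibition above its plate's cutoff, the mean inhibition of sample wells plus 3 SD, cut at about 27% in these data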;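 further: 0% = acetylcholine EC80 with DMSO and 100% = DMSO without agonist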
CHRM4 agonist: agonists of human muscarinic M4 receptor (CHRM4); hit rate 0.14% among 360,000; P08173; CHO-K1 hM4/Gqi5, Fluo-8 calcium fluorescence; vehicle 0%, full acetylcholine response 100%; activation, % at 3 µM;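 active means activation above the run mean over all test wells plus 3 SD, cut at about 32% in these data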;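 further: peak over basal fluorescence ratio per well then scaled between controls; 0% = DMSO wells and 100% = acetylcholine at EC100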
An asterisk follows results filed as active. Shown are actives, neighbours in structure and some others; about 1.9% of the full set was active somewhere.

SMILES	CHRM5 PAM	CHRM5 agonist	CHRM4 PAM	M5 antag	CHRM4 antagonist	CHRM4 agonist
CCN(CC)CCNC(=O)c1ccc(NC(=O)c2ccccc2-c2ccc(C(F)(F)F)cc2)cc1	-17.7	-6.9	-17.4	80.8*	70.8*	3.2
CCCCCC(C)NC(=O)CN1C(=O)NC(C)(c2ccc3ccccc3c2)C1=O (centres undefined)	4.2	-0.4	23.0*	-10.0	-14.9	3.5
CCN(C(=O)CCNC(=O)Cn1cnc2ccccc2c1=O)c1ccccc1F	-3.1	-1.2	-2.8	13.3	10.8	2.6
CCn1cc(C(=O)N(C)c2cc(C)ccc2OC)c2cc(OC)c(OC)cc2c1=O	-0.1	-1.6	1.6	5.8	-10.2	2.6
CC(=O)Nc1ccc(NC(=O)CSc2nc3[nH]ncc3c(=O)n2-c2ccccc2)cc1	10.1	0.1	20.3*	-5.0	7.2	-0.6
O=S(=O)(NCCCN1CCOCC1)c1ccc2c(c1)OCCO2	22.1*	1.9	-1.1	-3.8	3.4	-0.3
CN1CCC(=NNC(=O)C(=O)Nc2cccc(Br)c2)CC1	-15.4	0.7	0.1	32.4*	-2.5	1.3
O=C(Nc1c[nH]c(=O)[nH]c1=O)c1cccc([N+](=O)[O-])c1	21.7*	4.2	-6.6	-15.8	-7.4	0.5
CCOc1cc(OCC)cc(C(=O)N2CCC[C@@H]2C(=O)N2CCC[C@@H]2C(=O)NCc2ccccc2Cl)c1	-8.3	10.7	2.7	9.1	-4.2	8.2
COc1ccc(OC)c(NC(=O)COc2coc(CN3CCc4ccccc43)cc2=O)c1	2.7	2.1	-2.9	-1.4	-0.2	2.3
Cc1ccc(NC(=O)CSc2ncnc3ccccc23)cc1S(=O)(=O)N1CCCCC1	-18.3	2.6	-16.2	29.8*	6.9	14.2
COc1ccc(S(=O)(=O)n2c(N)nc3ccccc32)cc1	-17.7	-3.3	-14.1	69.2*	72.9*	6.7
CCN(CC)CCNC(C(=O)Nc1cccc(C(C)=O)c1)c1ccccc1 (centres undefined)	-21.3	-10.0	-19.3	19.0	53.8*	0.6
Cc1cccc(NC(=O)c2oc3ccc(S(=O)(=O)N4CCOCC4)cc3c2C)c1C	-18.8	1.2	-19.7	11.1	28.7*	18.1
COc1ccccc1-n1c(-c2ccccc2)c[n+]2c1CCc1ccccc1-2	-18.2	-10.6	-17.0	31.0*	33.8*	0.6
OC1(c2cccs2)CN(c2ccccc2)C2=[N+]1CCCC2 (centres undefined)	-5.5	-16.1	-6.0	1.4	-2.7	1.2
CCc1cnccc1CCC(=O)Nc1ccccc1C	8.3	2.5	-0.8	-3.6	-3.1	1.4
Nc1ncnc2nc(SCc3ccc(Cl)cc3Cl)[nH]c12	-10.2	-4.2	0.0	2.8	-5.0	4.2
Cc1ccc(NC(=O)CCC(=O)NNC(=O)COc2ccc([N+](=O)[O-])cc2)cc1C	6.0	0.6	18.1*	-2.0	-6.0	1.5
CCC(C)c1ccccc1NC(=O)C(C)OC(=O)CN1C(=O)NC(C)(C)C1=O (centres undefined)	1.4	2.8	26.4*	6.2	-14.2	0.5
O=C(CN1C(=O)NC2(CCCC2)C1=O)Nc1ccc(F)cc1	-4.3	0.1	37.7*	2.8	41.8*	1.4
COC(=O)c1ccc(NC(=O)Nc2ccc(F)cc2)cc1	-16.6	6.4	-9.5	21.2	13.2	14.1
Fc1ccc(-c2cc(C(F)(F)C(F)F)[nH]n2)cc1	-9.1	31.9*	-11.9	12.6	5.8	28.1
CC1=CC(C)(C)NC(=S)N1c1cccc2cc(S(=O)(=O)O)ccc12	-14.2	-0.2	-9.5	27.3*	7.2	15.0
O=C1NC(=O)C2(N1)C(=O)c1cccc3cccc2c13 (centres undefined)	-8.6	36.5*	-16.6	16.6	28.7*	161.3*
SMILES	CHRM5 PAM	CHRM5 agonist	CHRM4 PAM	M5 antag	CHRM4 antagonist	CHRM4 agonist
CN(C)Cc1cc(C(F)(F)F)ccc1C(O)(c1ccccc1)c1ccccc1	-37.6	-10.4	-11.4	75.4*	57.3*	2.8
Cc1c(Cl)cccc1NC(=O)CNC(=O)c1ccc(F)cc1	-7.8	0.0	-5.6	8.2	21.4	1.8
COc1ccc(C2/C(=C(/O)c3ccc4c(c3)CC(C)O4)C(=O)C(=O)N2CCCN2CCOCC2)cc1 (centres undefined)	20.0*	-0.1	5.5	-21.7	7.3	0.9
CC(OC(=O)Cc1n[nH]c(=O)c2ccccc12)C(=O)Nc1cc(Cl)cc(Cl)c1 (centres undefined)	-5.8	1.7	-3.8	0.0	0.1	0.0
O=C1CN(C(=O)COC(=O)c2ccccc2O)c2ccccc2N1	2.2	2.2	1.4	-2.6	-4.4	1.3
CC(=O)c1cn(C2OC(CO)C3OC(C)(C)OC32)c(=O)n(C)c1=O (centres undefined)	-11.3	0.3	-8.7	6.3	6.8	-0.3
C=CCOc1cccn2c(N(C)C(=O)c3ccc(OC)cc3)c(CC)nc12	0.8	0.5	0.9	-5.9	-4.3	0.1
Cc1cc(NC(=O)c2cccc(S(=O)(=O)N3CCC(C)CC3)c2)no1	-9.8	-2.6	6.8	22.4	-1.4	2.4
Cc1cc2nc(CS)[nH]c2cc1C	-3.2	-3.5	-0.1	-3.8	-4.0	1.7
CCn1c(SCC(=O)NNC(=O)c2ccc(C)cc2)nnc1C(C)C	0.2	-4.2	15.2*	3.1	-14.6	0.9
COC(C[C@@H]1O[C@H]1C(=O)COCc1ccccc1)OC	3.7	4.3	24.6*	-0.8	-0.8	1.8
O=C(CN1CCCC1)NC(=O)NC1CCCC1	6.8	0.2	-0.6	-2.2	1.2	0.2
CCOC(=O)Cn1c(=O)oc2cc(S(=O)(=O)Nc3ccc(F)cc3)ccc21	-15.9	28.1*	0.1	13.8	-14.2	23.6
O=C(O)C(Cc1ccccc1)n1c(=S)[nH]c2ccccc2c1=O (centres undefined)	4.2	3.1	10.3	1.4	-18.6	1.2
Cc1c(NC(=O)C(C)Oc2cccc(F)c2)c(=O)n(-c2ccccc2)n1C (centres undefined)	14.1	3.5	6.2	-9.6	-13.9	-0.1
CC1=C(C)CC(C(=O)NC2CCCC2)C(C(=O)O)C1 (centres undefined)	5.2	-2.2	8.0	1.6	1.5	0.8
